In ChEMBL document CHEMBL1153881, “The influence of an ethylene spacer on the 5-HT(1A) and 5-HT(2A) receptor affinity of arylpiperazine derivatives of amides with N-acylated amino acids and 3-differently substituted pyrrolidine-2,5-diones” (Eur J Med Chem, 2009):

Assays:
[1] = target: 5-hydroxytryptamine receptor 2A (Rattus norvegicus, UniProt P14842); experiment: Displacement of [3H]ketanserin from 5HT2A receptor in rat cortical membrane; assay type: cell membranes
[2] = target: T1, 5-hydroxytryptamine receptor 1A (Rattus norvegicus, UniProt P19327); experiment: Displacement of [3H]8-OH-DPAT from 5HT1A receptor in rat hippocampal membrane; assay type: cell membranes, Hippocampus
T1 sequence (P19327 whole entry): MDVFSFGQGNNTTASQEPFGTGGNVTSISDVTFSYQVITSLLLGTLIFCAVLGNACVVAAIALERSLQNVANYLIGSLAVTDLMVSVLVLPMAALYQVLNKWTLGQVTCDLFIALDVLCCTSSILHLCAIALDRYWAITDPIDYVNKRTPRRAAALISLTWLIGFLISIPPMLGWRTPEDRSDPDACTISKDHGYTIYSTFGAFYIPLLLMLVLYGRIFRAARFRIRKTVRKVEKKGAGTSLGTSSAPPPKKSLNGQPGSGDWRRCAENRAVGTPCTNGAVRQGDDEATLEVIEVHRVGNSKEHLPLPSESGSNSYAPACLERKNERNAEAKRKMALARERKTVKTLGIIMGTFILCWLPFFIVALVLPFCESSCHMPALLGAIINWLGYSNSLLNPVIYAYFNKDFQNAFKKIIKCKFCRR
How it was run: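 Native receptor in rat hippocampal membranes, labelled with [3H]-8-OH-DPAT (170 Ci/mmol) and displaced by the compounds, which were tested without further purification. Screening used two compound concentrations. Full binding curves used 7–9 concentrations, each run in triplicate, and Ki was derived from inhibition of binding.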

Sequence of 5-hydroxytryptamine receptor 2A (P14842 whole entry): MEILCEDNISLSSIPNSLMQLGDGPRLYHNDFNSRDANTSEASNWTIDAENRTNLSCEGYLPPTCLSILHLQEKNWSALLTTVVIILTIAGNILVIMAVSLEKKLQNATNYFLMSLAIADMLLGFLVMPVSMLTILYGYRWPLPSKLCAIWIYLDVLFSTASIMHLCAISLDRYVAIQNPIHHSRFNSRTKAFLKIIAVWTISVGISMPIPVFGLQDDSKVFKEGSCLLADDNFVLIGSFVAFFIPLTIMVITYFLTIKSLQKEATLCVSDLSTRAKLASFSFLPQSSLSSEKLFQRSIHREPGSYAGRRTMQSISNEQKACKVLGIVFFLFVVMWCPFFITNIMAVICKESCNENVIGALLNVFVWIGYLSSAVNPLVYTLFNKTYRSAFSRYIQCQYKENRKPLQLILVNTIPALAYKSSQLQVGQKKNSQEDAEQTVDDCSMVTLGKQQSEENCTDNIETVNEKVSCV

| Compound | Ki [1] | Ki [2] |
| --- | --- | --- |
| O=C(NCCN1CCN(c2cccc(Cl)c2)CC1)[C@@H]1CCCN1C(=O)C1CCCC1 | 357 nM | 2010 nM |
| COc1ccccc1N1CCN(CCN2C(=O)C[C@H](NC(=O)C3CCCCC3)C2=O)CC1 | 7340 nM | 7440 nM |
| O=C(NCCN1CCN(c2cccc(Cl)c2)CC1)[C@@H]1CCCN1C(=O)c1ccccc1 | 1300 nM | 1950 nM |
| COc1ccccc1N1CCN(CCN2C(=O)C[C@H](NC(=O)CC3CC4CCC3C4)C2=O)CC1 (stereo partly drawn) | 12400 nM | 497 nM |
| COc1ccccc1N1CCN(CCNC(=O)[C@@H]2CCC(=O)N2C(=O)c2ccccc2)CC1 | 8710 nM | 1510 nM |
| O=C(N[C@H]1CC(=O)N(CCCN2CCN(c3cccc(Cl)c3)CC2)C1=O)C1CCCCC1 | 92 nM | 360 nM |
| COc1ccccc1N1CCN(CCN2C(=O)CC(NC(C)=O)C2=O)CC1 (stereo not drawn) | 5680 nM | 7590 nM |
| O=C(NCCCN1CCN(c2cccc(Cl)c2)CC1)[C@@H]1CCC(=O)N1C(=O)C1CCCCC1 | 800 nM | 1730 nM |
| O=C1CCC(=O)N1CCN1CCN(c2cccc(Cl)c2)CC1 | 2120 nM | 3670 nM |
| COc1ccccc1N1CCN(CCN2C(=O)C[C@H](NC(=O)C34CC5CC(CC(C5)C3)C4)C2=O)CC1 | 4800 nM | 579 nM |
| O=C(N[C@H]1CC(=O)N(CCN2CCN(c3cccc(Cl)c3)CC2)C1=O)c1ccccc1 | 1740 nM | 10000 nM |
| COc1ccccc1N1CCN(CCCNC(=O)[C@@H]2CCCN2C(C)=O)CC1 | 3140 nM | 580 nM |
| COc1ccccc1N1CCN(CCN2C(=O)CCC2=O)CC1 | 17600 nM | 2090 nM |
| COc1ccccc1N1CCN(CCNC(=O)[C@@H]2CCCN2C(C)=O)CC1 | 8600 nM | 6600 nM |
| COc1ccccc1N1CCN(CCCNC(=O)[C@@H]2CCC(=O)N2C(=O)c2ccccc2)CC1 |  | 390 nM |
| COc1ccccc1N1CCN(CCNC(=O)[C@@H]2CCCN2C(=O)C2CCCCC2)CC1 | 2330 nM | 3550 nM |
| COc1ccccc1N1CCN(CCCN2C(=O)C[C@H](NC(C)=O)C2=O)CC1 |  | 480 nM |
| COc1ccccc1N1CCN(CCNC(=O)[C@@H]2CCC(=O)N2C(=O)C2CCCCC2)CC1 | 14900 nM | 1000 nM |
| O=C(N[C@H]1CC(=O)N(CCN2CCN(c3cccc(Cl)c3)CC2)C1=O)C1CCCCC1 | 1410 nM | 3780 nM |
| O=C(NCCN1CCN(c2cccc(Cl)c2)CC1)[C@@H]1CCC(=O)N1C(=O)C1CCCCC1 | 3260 nM | 8520 nM |

Next, values leading:

| Ki [1] | Ki [2] | Compound |
| --- | --- | --- |
|  | 17 nM | COc1ccccc1N1CCN(CCCCNC(=O)[C@@H]2CCC(=O)N2C(=O)C2CCCCC2)CC1 |
| 163 nM | 111 nM | O=C(NCCCCN1CCN(c2cccc(Cl)c2)CC1)[C@@H]1CCC(=O)N1C(=O)C1CCCCC1 |
|  | 230 nM | COc1ccccc1N1CCN(CCCN2C(=O)C[C@H](NC(=O)C3CCCCC3)C2=O)CC1 |
| 254 nM | 5.7 nM | COc1ccccc1N1CCN(CCN2C(=O)CC3(CCCCC3)C2=O)CC1 |
| 503 nM | 3 nM | COc1ccccc1N1CCN(CCCCNC(=O)[C@@H]2CCCN2C(=O)C23CC4CC(CC(C4)C2)C3)CC1 |
|  | 40 nM | COc1ccccc1N1CCN(CCCN2C(=O)C[C@H](NC(=O)CC3CC4CCC3C4)C2=O)CC1 (stereo partly drawn) |
| 128 nM | 78 nM | O=C(NCCCCN1CCN(c2cccc(Cl)c2)CC1)[C@@H]1CCCN1C(=O)c1ccccc1 |
|  | 63 nM | COc1ccccc1N1CCN(CCCN2C(=O)C[C@H](NC(=O)C34CC5CC(CC(C5)C3)C4)C2=O)CC1 |
| 1920 nM | 350 nM | COc1ccccc1N1CCN(CCNC(=O)[C@@H]2CCCN2C(=O)C23CC4CC(CC(C4)C2)C3)CC1 |
| 75 nM | 41 nM | O=C(N[C@H]1CC(=O)N(CCCCN2CCN(c3cccc(Cl)c3)CC2)C1=O)c1ccccc1 |
|  | 69 nM | COc1ccccc1N1CCN(CCCCN2C(=O)C[C@H](NC(C)=O)C2=O)CC1 |
| 990 nM | 19 nM | COc1ccccc1N1CCN(CCCCNC(=O)[C@@H]2CCCN2C(=O)C2CCCCC2)CC1 |
| 137 nM | 227 nM | O=C1CC(C2CCCCC2)C(=O)N1CCN1CCN(c2cccc(Cl)c2)CC1 (stereo not drawn) |
| 15 nM | 4.3 nM | O=C1CC2(CCCCC2)C(=O)N1CCN1CCN(c2cccc(Cl)c2)CC1 |
| 868 nM | 24 nM | COc1ccccc1N1CCN(CCN2C(=O)CC(C3CCCCC3)C2=O)CC1 (stereo not drawn) |
